Series [1] in a line: Displacement of Hoechst 33258 from DNA.
Series [2] can be described thus: Displacement of ethidium bromide from DNA.
In another series the test system is LoVo. The series can be described thus: Cytotoxicity against human LoVo cells after 72 hrs. It is filed as functional, cell-based. The essentials: (§1)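 Cells (ATCC) were exposed in log-phase growth for 72 h to compound across 10 µM to 10 nM in RPMI with 10% FCS, 4 mM glutamine, penicillin/streptomycin and fungizone, at 37 °C under 5% CO2. Viability was read as ATP from viable cells by luminescence kit. IC50 is the dose cutting ATP release by 50%.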

The subject of series [3] is A549. The series can be described thus: Cytotoxicity against human A549 cells after 72 hrs. It is filed as functional, cell-based. Conditions: A549, 72 h. The essentials:
as §1

In the next series the test system is Mus musculus. Description: Toxicity in P388 cells xenografted mouse at 10 to 20 mg/kg, ip for 4 days. It counts as organism-based. More on the design: dose 10-20 mg/kg, route intraperitoneal. Conditions: in vivo, 96 h. The essentials:
(§2)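 Compounds were given ip at 10 or 20 mg/kg per injection, once daily for 4 days. Antitumor activity and toxicity were both recorded.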

The target of the next series is T1, DNA topoisomerase 1 (Homo sapiens, UniProt P11387).
T1 sequence (P11387 whole entry): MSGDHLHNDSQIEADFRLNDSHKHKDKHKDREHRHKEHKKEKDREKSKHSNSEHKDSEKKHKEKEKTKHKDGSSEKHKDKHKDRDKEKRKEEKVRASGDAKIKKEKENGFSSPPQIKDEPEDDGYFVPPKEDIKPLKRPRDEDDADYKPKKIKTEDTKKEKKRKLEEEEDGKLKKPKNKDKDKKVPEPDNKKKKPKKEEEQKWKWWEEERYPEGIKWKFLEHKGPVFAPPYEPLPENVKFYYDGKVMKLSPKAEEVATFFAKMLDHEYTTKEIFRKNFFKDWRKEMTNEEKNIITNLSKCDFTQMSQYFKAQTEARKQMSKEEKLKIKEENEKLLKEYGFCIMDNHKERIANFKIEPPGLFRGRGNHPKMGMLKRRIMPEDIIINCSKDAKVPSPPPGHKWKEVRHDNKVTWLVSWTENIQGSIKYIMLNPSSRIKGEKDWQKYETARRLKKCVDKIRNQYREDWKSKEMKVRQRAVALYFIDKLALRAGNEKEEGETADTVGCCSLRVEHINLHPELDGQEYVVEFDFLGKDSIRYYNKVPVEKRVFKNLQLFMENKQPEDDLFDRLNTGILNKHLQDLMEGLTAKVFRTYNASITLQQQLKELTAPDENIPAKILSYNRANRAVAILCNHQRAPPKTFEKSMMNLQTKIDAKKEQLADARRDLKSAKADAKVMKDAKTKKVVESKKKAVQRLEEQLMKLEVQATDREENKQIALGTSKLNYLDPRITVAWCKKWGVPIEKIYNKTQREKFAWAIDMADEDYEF
Description: Inhibition of topoisomerase 1-mediated DNA relaxation. Summed up:
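Supercoiled plasmid DNA (200 ng) was incubated 20 min at 37 °C with the minimum purified topoisomerase I needed for full relaxation, with or without drug at 1, 3.2, 10 or 100 µM. The reaction was stopped with SDS–proteinase K, and products were resolved by agarose gel electrophoresis.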

A further series deals with V79. The series can be described thus: Effect on DNA damage in Chinese hamster V79 cells at 10 uM after 1 hr by comet assay relative to control. It counts as functional, cell-based. Conditions: Cricetulus griseus. The essentials: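 Cells were treated for 1 h at 10 µM. Controls carried 1% DMSO, matching the drug samples. Strand breaks were scored by comet assay, with representative photomicrographs (10×) of each full slide.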

Series [4] has as its system P388. The series can be described thus: Antitumor activity in mouse P388 cells xenografted mouse at 10 mg/kg, ip for 4 days. It is filed as functional, organism-based. More on the design: dose 10 mg/kg. The essentials: as §2
For a further series, the system named is MCF7. Description: Cytotoxicity against human MCF7 cells after 72 hrs. The settings on record: MCF7, 72 h. It is filed as functional, cell-based. The essentials:
as §1

Series [5] has as its system A549. The series can be described thus: Cell cycle arrest in human A549 cells by accumulation at S phase after 48 hrs by flow cytometry. It is filed as functional, cell-based. Summed up:
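A549 cells were seeded at 1.3 × 10^4 cells/cm², then drug-treated. They were stained with propidium iodide and read by flow cytometry on the […] channel. G1, S and G2/M fractions were obtained by deconvolution.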

The subject of a further series is SK-OV-3. The series can be described thus: Cytotoxicity against human SKOV3 cells after 72 hrs. It is filed as functional, cell-based. Conditions: SK-OV-3, 72 h. The essentials:
as §1

For another series, the system named is BXPC-3. Description: Cytotoxicity against human BxPC3 cells after 72 hrs. It is filed as functional, cell-based. The settings on record: BXPC-3, 72 h. The essentials:
as §1

Series [6] addresses DNA topoisomerase 2-alpha (Homo sapiens, UniProt P11388). Description: Inhibition of topoisomerase 2 mediated DNA relaxation.
The subject of series [7] is P388. The series can be described thus: Antitumor activity in mouse P388 leukemia model at 20 mg/kg, ip for 4 days. It counts as functional, organism-based. More on the design: dose 20 mg/kg. The essentials: as §2
Series [8] can be described thus: Inhibition of topoisomerase by kinetoplast DNA decatenation assay.
Series [9] is described as follows: Cytotoxicity against human Namalwa cells after 72 hrs. It is filed as functional, cell-based. Conditions: NAMALVA. Summed up:
as §1

For another series, the system named is CCRF-CEM. Description: Cytotoxicity against human CEM cells. It counts as functional, cell-based. Summed up: as §1
Series [10] in a line: Cytotoxicity against human HL60/MX2 cells. It counts as functional, cell-based.
For a further series, the system named is CEM/C2. The series can be described thus: Cytotoxicity against human topoisomerase 1 mutant CEM/C2 cells. It is filed as functional, cell-based. The essentials: as §1
For another series, the system named is HL-60. Description: Cytotoxicity against human HL60 cells. It counts as functional, cell-based.
Series [11] is described as follows: Inhibition of topoisomerase by kinetoplast DNA decatenation assay at 100 uM.

This note sets out measurements from ChEMBL document CHEMBL1142316, “Synthesis and biological evaluation of bengacarboline derivatives” (Bioorg Med Chem Lett, 2008).

pIC50: −log10 of the molar value. Calls of active or inactive are those of the source. The rule behind the calls is not given here. Some results are limits rather than exact numbers.

Chain of DNA topoisomerase 2-alpha (P11388 whole entry): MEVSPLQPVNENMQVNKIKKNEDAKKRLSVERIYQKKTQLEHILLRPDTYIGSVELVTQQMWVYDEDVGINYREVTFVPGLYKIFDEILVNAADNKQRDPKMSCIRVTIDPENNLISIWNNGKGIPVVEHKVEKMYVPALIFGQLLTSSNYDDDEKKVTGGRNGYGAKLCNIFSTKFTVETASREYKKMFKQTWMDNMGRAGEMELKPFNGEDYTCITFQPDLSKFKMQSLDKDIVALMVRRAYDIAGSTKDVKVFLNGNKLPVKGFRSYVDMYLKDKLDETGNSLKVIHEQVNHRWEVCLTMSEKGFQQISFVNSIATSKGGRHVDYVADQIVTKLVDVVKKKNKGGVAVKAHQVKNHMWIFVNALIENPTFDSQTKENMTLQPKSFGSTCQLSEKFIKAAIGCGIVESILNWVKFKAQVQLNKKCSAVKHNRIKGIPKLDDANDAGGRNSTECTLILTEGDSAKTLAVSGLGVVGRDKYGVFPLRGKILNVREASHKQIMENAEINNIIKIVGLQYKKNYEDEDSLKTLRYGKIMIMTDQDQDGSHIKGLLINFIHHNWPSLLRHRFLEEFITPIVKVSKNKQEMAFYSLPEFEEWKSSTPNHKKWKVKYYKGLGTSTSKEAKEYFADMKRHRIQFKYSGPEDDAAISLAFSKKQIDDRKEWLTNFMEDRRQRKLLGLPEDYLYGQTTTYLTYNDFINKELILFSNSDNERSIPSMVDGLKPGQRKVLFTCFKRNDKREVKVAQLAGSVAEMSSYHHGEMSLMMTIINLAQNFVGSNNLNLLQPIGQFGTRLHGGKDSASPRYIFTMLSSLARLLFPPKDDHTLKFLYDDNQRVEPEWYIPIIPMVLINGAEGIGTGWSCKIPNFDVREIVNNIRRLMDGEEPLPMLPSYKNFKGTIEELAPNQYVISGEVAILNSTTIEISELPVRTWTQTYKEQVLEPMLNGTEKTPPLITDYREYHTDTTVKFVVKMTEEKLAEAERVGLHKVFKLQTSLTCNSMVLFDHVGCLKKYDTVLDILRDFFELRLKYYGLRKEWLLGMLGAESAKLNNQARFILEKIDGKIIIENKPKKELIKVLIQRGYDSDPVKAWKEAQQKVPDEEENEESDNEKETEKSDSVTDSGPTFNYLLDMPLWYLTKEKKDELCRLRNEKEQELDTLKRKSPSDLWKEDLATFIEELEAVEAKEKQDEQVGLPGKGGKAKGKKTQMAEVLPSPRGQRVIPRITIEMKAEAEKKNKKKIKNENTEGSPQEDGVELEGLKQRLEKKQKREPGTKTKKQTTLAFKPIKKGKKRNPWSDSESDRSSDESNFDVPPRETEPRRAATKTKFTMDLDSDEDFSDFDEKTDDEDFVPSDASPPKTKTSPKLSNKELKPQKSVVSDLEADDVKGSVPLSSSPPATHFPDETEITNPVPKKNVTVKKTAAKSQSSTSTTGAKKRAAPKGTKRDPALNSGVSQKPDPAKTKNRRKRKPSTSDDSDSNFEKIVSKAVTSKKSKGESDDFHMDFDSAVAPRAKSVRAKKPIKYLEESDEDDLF

As a reminder, the pIC50 is the IC50 on a negative log10 scale, so that one unit is a factor of ten. The low end stands for a high IC50, the high end for a low IC50. Turning to `NCCc1c(C(c2[nH]c3cc(Br)ccc3c2CCNC(=O)C(F)(F)F)c2cn(S(=O)(=O)c3ccccc3)c3ccccc23)[nH]c2cc(Br)ccc12` (stereo not given), the result in series [1] and in series [2] was inactive. For the same compound, the pIC50 with LoVo is 5.35; with A549 [3], 5.30; on DNA topoisomerase 1, 5.05; with MCF7, 5.31; in the series with SK-OV-3 it was 5.19; in the series on BXPC-3, 5.44. The pIC50 in [6] is 4.72; in series [8], 4.70; in series [9] it was 5.46. Besides, the Activity entry was “Non-toxic” in the series on Mus musculus, “Non-toxic” in the series on P388 [4], “Dose-dependent effect” with A549 [5] and “Non-toxic” in the series on P388 [7]. In the series with V79, the outcome was Active.

With `NCCc1c(C(c2[nH]c3cc(Br)ccc3c2CCNC(=O)C(F)(F)F)c2c[nH]c3ccccc23)[nH]c2cc(Br)ccc12` (stereo not given), the outcome in series [1] and in series [2] was inactive. The pIC50 with CCRF-CEM was 5.26; in the series on LoVo it was 5.30; in the series with A549 [3] it was 5.34; in series [10], 5.00; on DNA topoisomerase 1 it was 5.10; in the series with CEM/C2 it was 5.25. Besides, the pIC50 was 5.38 in the series on MCF7; 5.19 in the series with SK-OV-3; 5.29 in the series with BXPC-3; 5.06 with HL-60; 4.89 in [6]; 4.70 in series [8]. In series [9], this compound gave a pIC50 of 5.27. The Activity entry is “Non-toxic” in the series on Mus musculus, “Non-toxic” in the series on P388 [4], “Dose-dependent effect” with A549 [5] and “Non-toxic” in the series with P388 [7]. For the same compound, in the series on V79, the result was Active.

`NCCc1c(C2(c3c[nH]c4ccccc34)NCCc3c2[nH]c2ccccc32)[nH]c2ccccc12` (stereo not given) [BENGACARBOLINE]: the pIC50 with LoVo is 5.00; in the series on A549 [3], 5.15; with MCF7, 5.07; in the series with SK-OV-3, under 5.00; in the series with BXPC-3, 5.00; in series [6], under 4.00. In [9], this compound showed a pIC50 of under 5.00. Also, the result in series [11] was inactive. Moreover, the result in the series on A549 [5] was Active.
